pKi: −log10 of the molar value. Several values for one entry are separate records, joined by “and”; a condition that tells them apart may be missing. Equal entries are not always repeated.
Tests used:
[1] = molecular target: T1, A. aeolicus IspH (Aquifex aeolicus, UniProt O67625); assay: IspH enzyme inhibition assay; type: biochemical
T1 sequence (O67625 1-289): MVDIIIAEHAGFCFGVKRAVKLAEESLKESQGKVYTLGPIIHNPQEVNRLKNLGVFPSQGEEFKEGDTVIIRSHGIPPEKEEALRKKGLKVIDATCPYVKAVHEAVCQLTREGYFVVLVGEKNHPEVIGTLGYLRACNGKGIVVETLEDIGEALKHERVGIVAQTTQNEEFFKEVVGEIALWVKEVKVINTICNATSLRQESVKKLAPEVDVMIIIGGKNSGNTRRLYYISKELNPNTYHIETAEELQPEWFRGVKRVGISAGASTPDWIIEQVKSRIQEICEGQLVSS
Procedure, shortened: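 Ni-NTA-purified recombinant enzyme expressed in E. coli BL-21(DE3). Cluster reconstituted anaerobically with DTT, elemental sulfur and FeCl3 until A410/A280 reached about 0.38. Run anaerobically at room temperature in pH 8.0 Tris·HCl/NaCl/5% glycerol with 0.4 mM dithionite, 2 mM methyl viologen and 72 nM enzyme, across varied HMBPP. Initial rates at 732 nm fitted to Michaelis-Menten.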

[2] = system: IspH; conditions: cited from earlier work
[3] = molecular target: farnesyl diphosphate synthase; conditions: read-out: Ki, farnesyl diphosphate synthase inhibition; previous work ref 22; cited from earlier work

Row | Structure (SMILES) | activity in IspH inhibition (in words) [1] | further results
1 | C/C(=C\COP(=O)(O)OP(=O)(O)O)CO [HMBPP, E-4-hydroxy-3-methyl-but-2-enyl diphosphate] | – | Km ([1]; read-out: KM for HMBPP, reconstituted A. aeolicus IspH, Michaelis-Menten fit): 5 µM and 7 µM
2 | O=P(O)(O)OP(=O)(O)O [PPi] | – | IspH inhibition (weak inhibitors) [2]: ~ 1 mM
3 | N#CCOP(=O)(O)OP(=O)(O)O [compound 15, Cyanomethyl diphosphate] | far less active than their acetylenic counterparts | –
4 | N#CCCOP(=O)(O)OP(=O)(O)O [compound 16, 2-Cyanoethyl diphosphate] | far less active than their acetylenic counterparts | –
5 | Cc1ccc[n+](CC(O)(P(=O)([O-])O)P(=O)(O)O)c1 (stereo not shown) [compound 18] | – | pKi [3]: ~7.70
6 | O=P(O)(O)OP(=O)(O)OCc1ccc(Cl)nc1 [compound 29, (6-Chloropyridin-3-yl)-methyl-diphosphate] | lack of activity | –
7 | C#CC(=O)O [propiolic acid] | poor activity | –

Source: article PMC2874468 (Journal of the American Chemical Society, 2010)
